Laboratory results: ChEMBL document CHEMBL4715736, “Identification of anticancer agents based on the thieno[2,3-b]pyridine and 1H-pyrazole molecular scaffolds” (2016)

Assays:
Format in all cases: functional
[1] = tested on: SF-295; experiment: Growth inhibition of human SF-295 cells assessed as cell growth at 0.01 uM incubated for 48 hrs by sulforhodamine B assay relative to control; conditions: read-out: Activity
[2] = tested on: MDA-MB-435; experiment: Growth inhibition of human MDA-MB-435 cells assessed as cell growth at 0.01 uM incubated for 48 hrs by sulforhodamine B assay relative to control; conditions: read-out: Activity
[3] = tested on: SK-MEL-28; experiment: Growth inhibition of human SK-MEL-28 cells assessed as cell growth at 0.01 uM incubated for 48 hrs by sulforhodamine B assay relative to control; conditions: read-out: Activity
[4] = tested on: OVCAR-8; experiment: Growth inhibition of human OVCAR-8 cells assessed as cell growth at 0.01 uM incubated for 48 hrs by sulforhodamine B assay relative to control; conditions: read-out: Activity
[5] = tested on: DU-145; experiment: Growth inhibition of human DU-145 cells assessed as cell growth at 0.01 uM incubated for 48 hrs by sulforhodamine B assay relative to control; conditions: read-out: Activity
How it was run: (§1)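 NCI Developmental Therapeutics Program NCI60 panel. Compounds that were active in the 10 µM one-dose screen went on to dose–response testing. Growth at each concentration is expressed relative to untreated control (100%). GI50 (concentration giving 50% of maximal inhibition of proliferation) and TGI (concentration giving total growth inhibition) were derived from the curves.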

[6] = tested on: MDA-MB-231; experiment: Growth inhibition of human MDA-MB-231 cells assessed as cell growth at 0.01 uM incubated for 48 hrs by sulforhodamine B assay relative to control; conditions: read-out: Activity
[7] = tested on: T47D; experiment: Growth inhibition of human T47D cells assessed as cell growth at 0.01 uM incubated for 48 hrs by sulforhodamine B assay relative to control; conditions: read-out: Activity
[8] = tested on: CCRF-CEM; experiment: Growth inhibition of human CCRF-CEM cells assessed as cell growth at 0.1 uM incubated for 48 hrs by sulforhodamine B assay relative to control; conditions: read-out: Activity; how it was run: as §1
[9] = tested on: HOP-92; experiment: Growth inhibition of human HOP-92 cells assessed as cell growth at 0.1 uM incubated for 48 hrs by sulforhodamine B assay relative to control; conditions: read-out: Activity
[10] = tested on: SF-268; experiment: Growth inhibition of human SF-268 cells assessed as cell growth at 0.1 uM incubated for 48 hrs by sulforhodamine B assay relative to control; conditions: read-out: Activity
[11] = tested on: Malme-3M; experiment: Growth inhibition of human Malme-3M cells assessed as cell growth at 0.1 uM incubated for 48 hrs by sulforhodamine B assay relative to control; conditions: read-out: Activity
[12] = tested on: MDA-MB-435; experiment: Growth inhibition of human MDA-MB-435 cells assessed as cell growth at 0.1 uM incubated for 48 hrs by sulforhodamine B assay relative to control; conditions: read-out: Activity
[13] = tested on: MOLT-4; experiment: Growth inhibition of human MOLT-4 cells assessed as cell growth at 1 uM incubated for 48 hrs by sulforhodamine B assay relative to control; conditions: read-out: Activity
[14] = tested on: SF-539; experiment: Growth inhibition of human SF-539 cells assessed as cell growth at 1 uM incubated for 48 hrs by sulforhodamine B assay relative to control; conditions: read-out: Activity
[15] = tested on: LOX IMVI; experiment: Growth inhibition of human LOX IMVI cells assessed as cell growth at 1 uM incubated for 48 hrs by sulforhodamine B assay relative to control; conditions: read-out: Activity
[16] = tested on: Malme-3M; experiment: Growth inhibition of human Malme-3M cells assessed as cell growth at 1 uM incubated for 48 hrs by sulforhodamine B assay relative to control; conditions: read-out: Activity
[17] = tested on: NCI/ADR-RES; experiment: Growth inhibition of human NCI/ADR-RES cells assessed as cell growth at 1 uM incubated for 48 hrs by sulforhodamine B assay relative to control; conditions: read-out: Activity
[18] = tested on: BT-549; experiment: Growth inhibition of human BT-549 cells assessed as cell growth at 1 uM incubated for 48 hrs by sulforhodamine B assay relative to control; conditions: read-out: Activity
[19] = tested on: T47D; experiment: Growth inhibition of human T47D cells assessed as cell growth at 1 uM incubated for 48 hrs by sulforhodamine B assay relative to control; conditions: read-out: Activity
[20] = tested on: HT-29; experiment: Growth inhibition of human HT-29 cells assessed as cell growth at 100 uM incubated for 48 hrs by sulforhodamine B assay relative to control; conditions: read-out: Activity
[21] = tested on: SK-MEL-28; experiment: Growth inhibition of human SK-MEL-28 cells assessed as cell growth at 100 uM incubated for 48 hrs by sulforhodamine B assay relative to control; conditions: read-out: Activity
[22] = tested on: IGROV-1; experiment: Growth inhibition of human IGROV-1 cells assessed as cell growth at 100 uM incubated for 48 hrs by sulforhodamine B assay relative to control; conditions: read-out: Activity
[23] = tested on: MDA-MB-231; experiment: Growth inhibition of human MDA-MB-231 cells assessed as cell growth at 100 uM incubated for 48 hrs by sulforhodamine B assay relative to control; conditions: read-out: Activity
[24] = tested on: T47D; experiment: Growth inhibition of human T47D cells assessed as cell growth at 100 uM incubated for 48 hrs by sulforhodamine B assay relative to control; conditions: read-out: Activity
[25] = tested on: RPMI-8226; experiment: Growth inhibition of human RPMI-8226 cells incubated for 48 hrs by sulforhodamine B assay
How it was run: (§2)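 NCI DTP 60-line human tumour panel. Dose-response curves were run only for ligands active in the initial 10 µM screen. GI50 (concentration giving 50% of maximal inhibition of proliferation) and TGI (concentration giving total growth inhibition) were derived from these curves.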

[26] = tested on: NCI-H226; experiment: Growth inhibition of human NCI-H226 cells incubated for 48 hrs by sulforhodamine B assay
How it was run: (§3)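 NCI60 panel at the NCI Developmental Therapeutics Program. Only compounds active in the 10 µM screen went to dose-response testing. GI50, the concentration giving 50% of maximal inhibition of proliferation, and TGI, the concentration giving total growth inhibition, were derived from the dose-response curves.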

[27] = tested on: NCI-H322M; experiment: Growth inhibition of human NCI-H322M cells incubated for 48 hrs by sulforhodamine B assay; how it was run: as §3
[28] = tested on: UACC-257; experiment: Growth inhibition of human UACC-257 cells incubated for 48 hrs by sulforhodamine B assay; how it was run: as §2
[29] = tested on: IGROV-1; experiment: Growth inhibition of human IGROV-1 cells incubated for 48 hrs by sulforhodamine B assay; how it was run: as §3
[30] = tested on: OVCAR-8; experiment: Growth inhibition of human OVCAR-8 cells incubated for 48 hrs by sulforhodamine B assay; how it was run: as §2
[31] = tested on: SK-OV-3; experiment: Growth inhibition of human SK-OV-3 cells incubated for 48 hrs by sulforhodamine B assay; how it was run: as §2
[32] = tested on: SN12C; experiment: Growth inhibition of human SN12C cells incubated for 48 hrs by sulforhodamine B assay; how it was run: as §2
[33] = tested on: DU-145; experiment: Growth inhibition of human DU-145 cells incubated for 48 hrs by sulforhodamine B assay; how it was run: as §1
[34] = tested on: MDA-MB-468; experiment: Growth inhibition of human MDA-MB-468 cells incubated for 48 hrs by sulforhodamine B assay; how it was run: as §3
[35] = read-out: LC50 (the source's name)

## COc1cccc(NC(=O)c2sc3nc4c(cc3c2N)CN(Cc2ccccc2)CC4)c1
[1]
  growth at 0.01 µM: 87%
[2]
  growth at 0.01 µM: 93%
[3]
  growth at 0.01 µM: 97%
[4]
  growth at 0.01 µM: 99%
[5]
  growth at 0.01 µM: 105%
[6]
  growth at 0.01 µM: 107%
[7]
  growth at 0.01 µM: 90%
[8]
  growth at 0.1 µM: 98%
[9]
  growth at 0.1 µM: 80%
[10]
  growth at 0.1 µM: 100%
[11]
  growth at 0.1 µM: 89%
[12]
  growth at 0.1 µM: 91%
[13]
  growth at 1 µM: 78%
[14]
  growth at 1 µM: 79%
[15]
  growth at 1 µM: 86%
[16]
  growth at 1 µM: 57%
[17]
  growth at 1 µM: 63%
[18]
  growth at 1 µM: 72%
[19]
  growth at 1 µM: 71%
[20]
  growth at 100 µM: -72%
[21]
  growth at 100 µM: -30%
[22]
  growth at 100 µM: 4%
[23]
  growth at 100 µM: -8%
[24]
  growth at 100 µM: -19%
[25]
  GI50: 38.9 µM
  LC50: > 100 µM
  TGI: > 100 µM
[26]
  GI50: 6.03 µM
  TGI: 38.3 µM
[26]; [35]
  CC50: > 100 µM
[27]
  GI50: 25.2 µM
  TGI: > 100 µM
[27]; [35]
  CC50: > 100 µM
[28]
  GI50: 6.52 µM
  LC50 (concentration killing 50% of cells): > 100 µM
  TGI: > 100 µM
[29]
  GI50: 18.5 µM
  LC50: > 100 µM
  TGI: > 100 µM
[30]
  GI50: 4.45 µM
  TGI: 85.2 µM
[30]; [35]
  CC50: > 100 µM
[31]
  GI50: 2.78 µM
  TGI: 14 µM
[31]; [35]
  CC50: 62.5 µM
[32]
  GI50: 11.2 µM
  TGI: > 100 µM
[32]; [35]
  CC50: > 100 µM
[33]
  GI50: 5.22 µM
  TGI: 22.2 µM
[33]; [35]
  CC50: 76.3 µM
[34]
  GI50: 2.6 µM
  TGI: 61.4 µM
[34]; [35]
  CC50: > 100 µM
